What is called EC50 is the concentration giving half of the maximal effect. One may read the inhibition as how much of the control response was suppressed. Usually IC50 stands for the concentration that inhibits the measured activity by half.

Results on nine compounds are retold here after ChEMBL document CHEMBL2429814 (J Med Chem, 2013).

Each structure is given as a SMILES string. Bounds are passed on as bounds.

The target in series [1] is T1, Metabotropic glutamate receptor 5 (Homo sapiens, UniProt P41594). In words: Positive allosteric modulation of mGluR5 (unknown origin) at 10 uM relative to glutamate. The procedure, abridged:
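HEK293 cells stably expressing rat mGlu5 (low receptor expression line) were plated overnight at 37°C/5% CO2 and loaded with Fluo-4AM for 50 min at 37°C in HBSS with 20 mM HEPES and 2.5 mM probenecid, pH 7.4. PAM (10 µM) or vehicle was added, then a glutamate concentration-response curve 140 s later. Read-out was calcium fluorescence, reported as glutamate fold-shift, three independent runs in triplicate.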
Target sequence in this assay (P41594 21-1212 limits assumed): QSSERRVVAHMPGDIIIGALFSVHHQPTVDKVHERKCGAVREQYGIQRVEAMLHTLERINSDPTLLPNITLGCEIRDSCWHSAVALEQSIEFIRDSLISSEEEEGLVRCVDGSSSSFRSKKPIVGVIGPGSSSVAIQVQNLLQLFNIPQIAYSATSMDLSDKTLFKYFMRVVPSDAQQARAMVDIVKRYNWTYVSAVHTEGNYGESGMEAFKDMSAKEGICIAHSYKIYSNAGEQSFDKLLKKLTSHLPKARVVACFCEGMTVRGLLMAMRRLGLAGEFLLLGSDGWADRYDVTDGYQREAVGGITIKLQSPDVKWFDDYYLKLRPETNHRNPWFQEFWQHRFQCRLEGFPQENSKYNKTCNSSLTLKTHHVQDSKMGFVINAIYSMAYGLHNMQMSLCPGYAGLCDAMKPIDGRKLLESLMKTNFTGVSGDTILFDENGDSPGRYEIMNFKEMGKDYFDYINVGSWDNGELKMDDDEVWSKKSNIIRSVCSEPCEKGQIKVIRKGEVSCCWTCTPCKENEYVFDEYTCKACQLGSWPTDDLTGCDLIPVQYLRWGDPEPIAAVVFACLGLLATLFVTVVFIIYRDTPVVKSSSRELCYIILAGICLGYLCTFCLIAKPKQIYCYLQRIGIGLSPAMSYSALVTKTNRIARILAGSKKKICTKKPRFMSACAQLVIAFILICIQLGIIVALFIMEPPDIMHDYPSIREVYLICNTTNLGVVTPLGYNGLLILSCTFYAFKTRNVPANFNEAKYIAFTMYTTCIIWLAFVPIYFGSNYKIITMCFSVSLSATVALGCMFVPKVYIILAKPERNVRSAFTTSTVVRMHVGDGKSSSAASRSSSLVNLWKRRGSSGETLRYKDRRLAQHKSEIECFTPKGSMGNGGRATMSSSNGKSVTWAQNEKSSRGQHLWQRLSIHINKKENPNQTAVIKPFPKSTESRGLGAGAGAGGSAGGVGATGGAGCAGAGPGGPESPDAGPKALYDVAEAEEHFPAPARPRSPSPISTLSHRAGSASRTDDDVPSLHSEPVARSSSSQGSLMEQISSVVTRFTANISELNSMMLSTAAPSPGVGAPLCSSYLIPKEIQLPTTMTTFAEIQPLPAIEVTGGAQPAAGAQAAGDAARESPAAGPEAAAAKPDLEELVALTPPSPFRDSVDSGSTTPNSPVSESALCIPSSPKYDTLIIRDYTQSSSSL

The target in series [2] is T2, Metabotropic glutamate receptor 5 (Rattus norvegicus, UniProt P31424). Kind of series: Positive allosteric modulation of rat mGluR5.
Series [3] concerns the target T1, Metabotropic glutamate receptor 5. In words: Positive allosteric modulation of human mGluR5.
Target sequence in this assay (P41594 whole entry): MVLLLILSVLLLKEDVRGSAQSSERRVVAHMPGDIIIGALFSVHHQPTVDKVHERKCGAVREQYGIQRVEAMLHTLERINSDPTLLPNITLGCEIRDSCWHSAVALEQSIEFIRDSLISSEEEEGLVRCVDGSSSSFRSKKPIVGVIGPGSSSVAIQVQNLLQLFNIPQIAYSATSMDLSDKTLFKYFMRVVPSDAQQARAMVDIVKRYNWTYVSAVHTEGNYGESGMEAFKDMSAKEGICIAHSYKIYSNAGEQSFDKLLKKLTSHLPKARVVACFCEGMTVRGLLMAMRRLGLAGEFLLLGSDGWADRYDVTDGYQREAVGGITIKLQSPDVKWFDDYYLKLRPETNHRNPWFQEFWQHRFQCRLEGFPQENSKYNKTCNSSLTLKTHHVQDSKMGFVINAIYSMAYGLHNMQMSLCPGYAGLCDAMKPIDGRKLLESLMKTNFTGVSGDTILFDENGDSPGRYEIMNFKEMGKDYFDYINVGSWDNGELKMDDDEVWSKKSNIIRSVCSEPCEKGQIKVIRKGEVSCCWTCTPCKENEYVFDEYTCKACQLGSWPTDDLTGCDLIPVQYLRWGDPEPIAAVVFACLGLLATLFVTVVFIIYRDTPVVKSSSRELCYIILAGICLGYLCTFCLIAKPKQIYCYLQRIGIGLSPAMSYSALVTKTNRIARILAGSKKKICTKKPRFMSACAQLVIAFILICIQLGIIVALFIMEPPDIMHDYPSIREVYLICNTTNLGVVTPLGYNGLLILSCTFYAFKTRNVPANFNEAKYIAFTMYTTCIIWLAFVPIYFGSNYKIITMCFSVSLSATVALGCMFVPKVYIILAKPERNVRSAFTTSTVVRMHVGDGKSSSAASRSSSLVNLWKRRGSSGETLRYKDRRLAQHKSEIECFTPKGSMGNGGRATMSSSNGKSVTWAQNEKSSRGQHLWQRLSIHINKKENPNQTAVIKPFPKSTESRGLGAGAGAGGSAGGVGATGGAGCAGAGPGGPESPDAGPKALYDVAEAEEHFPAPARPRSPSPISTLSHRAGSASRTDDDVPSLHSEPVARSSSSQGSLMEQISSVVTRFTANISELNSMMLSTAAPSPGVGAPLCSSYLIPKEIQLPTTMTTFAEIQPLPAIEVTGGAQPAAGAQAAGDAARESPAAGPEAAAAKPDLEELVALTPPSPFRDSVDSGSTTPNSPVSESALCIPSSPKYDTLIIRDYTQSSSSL
The target in series [4] is Metabotropic glutamate receptor 5 (Rattus norvegicus) (UniProt P31424). In words: Positive allosteric modulation of mGluR5 in rat cortical neurons at 3 uM relative to DHPG.
Series [5] shares this target. In words: Potentiation of rat mGluR5 receptor stably expressed in HEK293 cells assessed as fold shift in glutamate concentration response curve at 10 uM relative to control. The format is cell-based. The gist of the method:
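HEK293 cells stably expressing rat mGlu5 were loaded with Fluo-4AM. Compound at 10 µM, or vehicle, was added, and a glutamate concentration-response curve followed 140 s later. The fold leftward shift of the glutamate curve was read from calcium fluorescence. Values are means of three independent experiments in triplicate.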

The target in series [6] is T2, Metabotropic glutamate receptor 5. In words: Positive allosteric modulation of rat mGluR5 stably expressed in HEK293 cells assessed as increase in intracellular calcium level by Fluo-4AM dye-based fluorescence assay. The format is functional, cell-based. The settings on record: read-out: EC50. The gist of the method: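 HEK293 cells stably expressing rat mGlu5 (low receptor density line), 15,000 cells/well, grown overnight at 37°C/5% CO2. Loaded with Fluo-4AM for 50 min at 37°C in HBSS with 20 mM HEPES, 2.5 mM probenecid, pH 7.4. Triple add: compound, then EC20 glutamate 140 s later, then EC80 glutamate 60 s later. Calcium fluorescence read over time. Values are means of ≥3 independent experiments run in duplicate or triplicate.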

Series [7] has as its target Metabotropic glutamate receptor 5 (Rattus norvegicus) (UniProt P31424). In words: Positive allosteric modulation of rat mGluR5 stably expressed in HEK293 cells assessed as increase in intracellular calcium level by Fluo-4AM dye-based fluorescence assay relative to glutamate. The class given is functional, cell-based. (In general: Calcium flux is commonly read through the fluorescence of an indicator in the cells.)

The target is the same in series [8]. In words: Antagonist activity at rat mGluR5 stably expressed in HEK293 cells assessed as inhibition of glutamate-induced intracellular calcium level by Fluo-4AM dye-based fluorescence assay relative to control. The format is functional, cell-based. To be noted: concentration not given here.
Series [9] has as its target T2, Metabotropic glutamate receptor 5. In words: Antagonist activity at rat mGluR5 stably expressed in HEK293 cells assessed as inhibition of glutamate-induced intracellular calcium level by Fluo-4AM dye-based fluorescence assay. The format is functional, cell-based.
Series [10] is described as follows: Fraction unbound in human plasma by equilibrium dialysis method. The class given is ADME, cell-free. The gist of the method: (§1)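 Plasma protein binding measured by equilibrium dialysis in human or rat plasma; reported as percent unbound.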
For orientation: In equilibrium dialysis free small molecules cross a membrane that holds back macromolecules.

The nature of series [11]: Plasma protein binding in rat. The class given is ADME, cell-free. The settings on record: read-out: PPB. The gist of the method:
(§2)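 Fraction unbound measured by equilibrium dialysis in human or rat plasma.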

Series [12] in a line: Fraction unbound in rat plasma by equilibrium dialysis method. The class given is ADME, cell-free. The gist of the method:
as §1

Series [13] in a line: Plasma protein binding in human. To be noted: read-out: PPB. The format is ADME, cell-free. The gist of the method:
as §2

Sequence of Metabotropic glutamate receptor 5 (Rattus norvegicus) (P31424 21-1203 limits assumed): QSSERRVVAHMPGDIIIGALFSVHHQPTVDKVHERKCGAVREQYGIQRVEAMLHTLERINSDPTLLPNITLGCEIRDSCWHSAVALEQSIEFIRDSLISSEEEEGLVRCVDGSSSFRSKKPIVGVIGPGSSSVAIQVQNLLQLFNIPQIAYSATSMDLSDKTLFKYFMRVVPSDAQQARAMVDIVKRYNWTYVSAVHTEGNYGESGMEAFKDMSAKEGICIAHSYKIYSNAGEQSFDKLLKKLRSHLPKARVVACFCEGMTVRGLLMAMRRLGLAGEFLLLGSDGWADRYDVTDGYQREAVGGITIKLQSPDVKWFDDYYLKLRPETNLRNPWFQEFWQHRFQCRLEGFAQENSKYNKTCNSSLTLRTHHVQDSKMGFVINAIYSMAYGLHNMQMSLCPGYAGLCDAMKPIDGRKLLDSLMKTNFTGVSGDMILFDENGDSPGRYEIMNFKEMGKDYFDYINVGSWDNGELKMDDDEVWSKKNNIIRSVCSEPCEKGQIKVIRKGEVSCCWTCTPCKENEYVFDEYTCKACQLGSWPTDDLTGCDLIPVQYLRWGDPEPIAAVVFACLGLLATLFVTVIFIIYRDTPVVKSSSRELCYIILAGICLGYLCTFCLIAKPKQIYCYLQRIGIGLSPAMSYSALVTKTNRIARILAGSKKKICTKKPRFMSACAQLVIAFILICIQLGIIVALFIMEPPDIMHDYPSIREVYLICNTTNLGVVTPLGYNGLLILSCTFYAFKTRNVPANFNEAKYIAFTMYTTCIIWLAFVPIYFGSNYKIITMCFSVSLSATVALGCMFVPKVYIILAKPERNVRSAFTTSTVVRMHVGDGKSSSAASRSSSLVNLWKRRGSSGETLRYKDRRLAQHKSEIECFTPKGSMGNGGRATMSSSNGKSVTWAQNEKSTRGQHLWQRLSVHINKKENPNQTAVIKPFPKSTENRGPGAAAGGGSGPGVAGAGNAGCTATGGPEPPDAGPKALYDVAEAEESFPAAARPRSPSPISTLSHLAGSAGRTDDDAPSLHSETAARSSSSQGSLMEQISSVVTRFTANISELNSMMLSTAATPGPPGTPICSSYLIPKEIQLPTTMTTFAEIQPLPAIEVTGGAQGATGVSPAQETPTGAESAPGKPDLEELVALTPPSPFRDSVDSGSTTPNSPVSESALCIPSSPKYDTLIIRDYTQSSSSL
T2 sequence (P31424 whole entry): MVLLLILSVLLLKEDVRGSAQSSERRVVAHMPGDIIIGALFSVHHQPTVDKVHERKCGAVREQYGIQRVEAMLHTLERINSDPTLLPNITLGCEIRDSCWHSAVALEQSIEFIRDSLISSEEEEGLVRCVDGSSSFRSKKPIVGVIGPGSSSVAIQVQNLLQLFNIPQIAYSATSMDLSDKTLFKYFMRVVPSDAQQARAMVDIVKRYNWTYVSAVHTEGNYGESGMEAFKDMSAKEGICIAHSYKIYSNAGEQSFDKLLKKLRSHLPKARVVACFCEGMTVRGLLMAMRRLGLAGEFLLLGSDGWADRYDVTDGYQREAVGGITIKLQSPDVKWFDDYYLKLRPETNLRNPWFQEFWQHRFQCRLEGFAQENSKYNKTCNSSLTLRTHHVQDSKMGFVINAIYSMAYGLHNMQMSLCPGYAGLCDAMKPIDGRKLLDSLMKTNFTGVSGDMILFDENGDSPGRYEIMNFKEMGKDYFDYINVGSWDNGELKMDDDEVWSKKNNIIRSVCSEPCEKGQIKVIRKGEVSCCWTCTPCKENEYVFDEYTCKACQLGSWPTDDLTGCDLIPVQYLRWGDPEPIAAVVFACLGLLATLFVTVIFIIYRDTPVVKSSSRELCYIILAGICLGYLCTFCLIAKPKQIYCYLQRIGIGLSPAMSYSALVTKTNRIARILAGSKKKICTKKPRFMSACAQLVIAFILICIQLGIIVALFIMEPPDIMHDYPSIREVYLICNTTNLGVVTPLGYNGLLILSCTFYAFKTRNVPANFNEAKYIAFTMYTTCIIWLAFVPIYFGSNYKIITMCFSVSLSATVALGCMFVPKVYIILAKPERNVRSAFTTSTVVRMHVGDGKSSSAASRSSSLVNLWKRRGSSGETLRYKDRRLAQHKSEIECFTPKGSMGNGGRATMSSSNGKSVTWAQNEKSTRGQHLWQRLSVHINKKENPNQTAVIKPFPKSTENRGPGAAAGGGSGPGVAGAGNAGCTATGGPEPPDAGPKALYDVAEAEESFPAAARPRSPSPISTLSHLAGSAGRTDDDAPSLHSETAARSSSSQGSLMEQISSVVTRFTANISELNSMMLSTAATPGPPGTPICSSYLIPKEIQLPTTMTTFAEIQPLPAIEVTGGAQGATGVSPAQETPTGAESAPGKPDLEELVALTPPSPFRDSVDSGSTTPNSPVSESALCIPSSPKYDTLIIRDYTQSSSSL

`C[C@@H]1CC[C@H](c2noc(-c3ccc(F)cn3)n2)CN1C(=O)c1ccccc1` displayed a fold change (FC) in [1] of 11.
As for `CC(C)(C)c1nnc2n1CC[C@H](c1nc(-c3ccc(F)cc3)no1)C2`, the EC50 in series [2] came to 42 nM; in [3], 52 nM. This compound gave a fold change (FC) in [4] of 2.8.
On to `C[C@@H](NC(=O)c1ccc(C#Cc2ccccn2)cn1)C(C)(C)F`, for which the fold change (FC) in series [5] came out at 1.5. For the same compound, the EC50 in [6] turned out to be 22.2 nM. For the same compound, in [7], the Efficacy stood at 54.9%.
On to `CC(C)(O)CCNC(=O)c1ccc(C#Cc2cccc(F)c2)cn1`, for which, in series [5], the fold change (FC) was determined as 5.3. In series [6], the EC50 came out at 136 nM. Moreover, the Efficacy in series [7] was found to be 61.9%.
With `Cc1nc(C#Cc2ccc(C(=O)N[C@H](C)C(C)(C)O)nc2)cs1`, the fold change (FC) in series [5] was 1.6. Besides, the EC50 in [6] amounted to 58.4 nM. Besides, the Efficacy in series [7] came to 66.6%.
For `O=C1c2ccc(F)cc2CCC2CC[C@@H](c3noc(-c4ccc(F)cn4)n3)CN12` (some centres undefined), the fold change (FC) in [1] came to 6.
Regarding `CC1(NC(=O)c2ccc(C#Cc3ccccn3)cn2)COC1`, the inhibition in [8] worked out at 16.7%. In series [9], the IC50 came out at 731 nM.
Turning to `O=C(NC1CCC1)c1ccc(C#Cc2cccc(F)c2)cn1`, the fraction unbound in series [10], in series [11], in [12] and in series [13] was less than 0.01 in each case. Also, it took 4 nM to reach a half-maximal effect in series [2] (EC50).
For `CC1(CNC(=O)c2ccc(C#Cc3cccc(F)c3)cn2)COC1`, in [5], the fold change (FC) was 3.3. Further, the EC50 in [6] turned out to be 10.7 nM. Also, the Efficacy in [7] amounted to 60.4%.
